From PubChem BioAssay
A selection: hits, their analogues and other compounds. The true share with any hit is near 1.7%.
CSC inhib – cancer stem cell inhibition | cancer stem cell-like cells viability, luminescence | inhibition, % at 7.5 µM | hit rate 1.1% among 300,000 | AID 2717; in the data active = inhibition above about 75%; tested in HMLE shEcad cells
PfHsp90 set2 – growth inhibition of yeast expressing Plasmodium Hsp90; S. cerevisiae expressing PfHsp90, BacTiter-Glo ATP, 48 h; yeast lacking PDR1 and PDR3 efflux regulators; inhibition, % at 9.4 µM; hit rate 0.32% among 310,000;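 active = every replicate shows inhibition above about 80%, whatever the replicate mean, limit read from the data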;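 also: 0% = DMSO neutral controls and 100% = 20 µM radicicol positive controls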
PglD inh – inhibitors of Campylobacter jejuni PglD acetyltransferase; purified PglD enzyme, DTNB colorimetric CoA detection; inhibition, % at 12.5 µM; hit rate 0.098% among 360,000; AID 602405; in the data active = inhibition above about 16%, passing the limit was not always enough
SKKanGAS inh – inhibitors of SKKanGAS S. pyogenes growth in kanamycin (SK-promoter or general growth effect) | AID 1662 | hit rate 1.3% among 300,000 | inhibition, % at 7.5 µM | BacTiter-Glo, 6 h;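 active = mean replicate score, as percent of positive control median, at least 50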;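 also: strain carries kanamycin resistance gene driven by streptokinase promoter and grows in 40 µg/ml kanamycin; loss of luminescence reflects streptokinase promoter inhibition or plain growth inhibition; 0% = median of DMSO wells and 100% = positive control at its reference dose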
Rtt109 HAT inh – blocks Candida albicans Rtt109/Vps75 acetyltransferase activity; hit rate 0.16% among 330,000; purified Rtt109/Vps75, ThioGlo CoA-SH fluorescence, 4 h; inhibition, % at 34.9 µM; Q5AAJ8;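 active = inhibition of at least 50% in every replicate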
Target sequence (Q5AAJ8 whole entry, looked up): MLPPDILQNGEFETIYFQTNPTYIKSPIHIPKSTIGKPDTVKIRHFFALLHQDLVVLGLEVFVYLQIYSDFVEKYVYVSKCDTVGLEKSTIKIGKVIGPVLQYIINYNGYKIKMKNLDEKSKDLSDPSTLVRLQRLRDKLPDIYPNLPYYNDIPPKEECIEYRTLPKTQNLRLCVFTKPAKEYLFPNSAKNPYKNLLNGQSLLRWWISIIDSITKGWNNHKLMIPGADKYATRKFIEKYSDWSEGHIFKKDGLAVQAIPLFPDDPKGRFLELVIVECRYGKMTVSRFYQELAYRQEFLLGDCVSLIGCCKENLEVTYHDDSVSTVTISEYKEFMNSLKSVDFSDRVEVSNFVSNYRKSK
FN deposit inh – fibronectin deposition inhibition; hit rate 0.086% among 350,000; inhibition, % at 12.6 µM; AH1F fibroblasts, Alexa488-fibronectin deposition fluorescence, overnight;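 active = mean inhibition across replicates of 30% or more, regardless of how many single replicates reach that level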;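 also: positive control wells lacked labelled fibronectin entirely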
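Test system: AH1F fibroblast monolayer depositing Alexa488-labelled fibronectin into matrix. Input: 10000 cells per well. Technique: fluorescence, ex 485 nm, em 525 nm. Buffer or medium: DMEM plus 2% serum, read in PBS. Timing: 1 h cell adhesion before compound, then overnight fibronectin incubation. Compound: single dose, pinned. Read-out basis: inhibition from reduced deposited-fibronectin fluorescence.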
Starred values were filed as active, the others as inactive; x = no result shown; + = active, no number.

SMILES	CSC inhib	PfHsp90 set2	PglD inh	SKKanGAS inh	Rtt109 HAT inh	FN deposit inh
CO[C@@H]1CN(C)C(=O)c2cc(NC(=O)c3cccc(F)c3)ccc2OC[C@@H](C)N(C(C)=O)C[C@H]1C	x	x	x	x	x	13
C[C@H](CO)N1C[C@H](C)[C@@H](CN(C)Cc2ccc3c(c2)OCO3)Oc2c(NC(=O)c3ccc(-c4nccs4)cc3)cccc2C1=O	x	x	6	x	x	x
CC(C)(C)/C(O)=C(/C#N)c1nc2ccccc2[nH]1	-15	x	5	9	5	x
O=C(c1cc(C2CC2)on1)N1CCN(C(c2ccccc2)c2ccccc2)CC1	8	x	1	7	4	-1
CO[C@H]1CN(C)C(=O)c2cc(NS(C)(=O)=O)ccc2OC[C@H](C)N(C(=O)C2CCCC2)C[C@@H]1C	x	x	-3	x	x	-3
Cc1[nH]c2ccccc2c1/C=N/NC(N)=S	2	1	x	20	3	11
CN(C)C(=O)/C(C#N)=C\c1cc(Br)c(Sc2ccc(Cl)cc2)o1	103*	-23	x	x	4	x
C=CCn1c(O)c(N=NC(=O)OCC)c2ccccc21	-10	3	x	-17	-1	3
Cc1noc(C)c1NC(=O)Nc1cccc2c1O[C@H](CN(C)S(=O)(=O)c1ccc(F)cc1)[C@@H](C)CN([C@@H](C)CO)C2=O	x	x	0	x	x	x
COc1ccc(NC(=O)N2C[C@@H](O)COC[C@@H]3O[C@@H](CC(=O)N4CCOCC4)CC[C@H]32)cc1	x	x	2	x	x	4
Clc1ccc(-c2csc(N3CCCCCC3)n2)cc1	14	-4	1	54*	-2	10
O=C(N/N=C/c1ccccc1O)NC12CC3CC(CC(C3)C1)C2	37	-18	0	84*	3	-12
O=C(Nc1nc(-c2ccncc2)cs1)c1ccco1	3	-8	-1	-3	8	-4
COc1cc(C=c2c3ccccc3n3c2cc(-c2ccccc2)[n+]3C)cc(OC)c1OC	x	-12	x	x	7	-4
COc1ccc(Br)cc1C(=O)Nc1ccccc1N1CCCC1	47	3	-3	-2	-22	-5
CC(C)(C)c1cc(CCC(=O)NNC(=S)NC(=O)c2ccccc2)cc(C(C)(C)C)c1O	43	-1	x	97*	x	x
Cn1cnc(S(=O)(=O)N[C@@H]2CC[C@@H](CC(=O)Nc3ccccc3)O[C@H]2CO)c1	x	x	14	x	x	1
COc1ccc(/C=C2\Sc3ccc(C(=O)N4CCN(Cc5ccccc5)CC4)cc3N(C)C2=O)cc1OC	4	27	9	71*	-2	21
CCc1ccc2c(c1)C1(NN=C(c3cccc4ccccc34)S1)C(=O)N2 (stereo not drawn)	9	-97	x	79*	34	x
CN(C)S(=O)(=O)c1cccc(-c2nn(-c3ccccc3)cc2/C=C2\SC(=S)NC2=O)c1	94*	-18	x	x	-3	1
C[C@@H]1CCCCO[C@H](CN(C)Cc2ccncc2)[C@H](C)CN([C@H](C)CO)C(=O)c2cc(NC(=O)Nc3cccc4ccccc34)ccc2O1	x	x	0	x	x	x
CN(CC(=O)Nc1ccc(Cl)c(Cl)c1)CC(=O)Nc1ccc2c(c1)OCO2	80*	-2	-1	x	0	0
O=C(O)C[C@H]1C[C@H]2c3cc(NC(=O)c4ccc5c(c4)OCO5)ccc3O[C@H]2[C@@H](CO)O1	x	x	0	x	x	-15
C[C@@H]1CC=C[C@H]2[C@H]1C(=O)N(Cc1ccccc1)[C@H]2c1ccc(F)c(-c2ccc(N(C)C)cc2)c1	33	16	-4	25	-8	11
COc1ccc2sc(-c3ccc(N(C)C)cc3)c(C#CC(C)(C)O)c2c1	66	-1	-2	x	-10	8
C[C@H]1CN(C)C(=O)c2cc(N)ccc2O[C@@H]1CN(C)C	x	x	x	x	x	-8
CCN(CC)CCOC(=O)c1ccc(NC(=O)c2ccc(Cl)c(S(=O)(=O)N3CCCCCC3)c2)cc1	77*	3	x	5	8	-9
CC(C)(CN1CCN(Cc2ccccc2)CC1)NS(=O)(=O)c1ccccc1	76*	6	-5	-5	-1	-9
